# Calls of active or inactive are those of the source. The calls are words filed in the database; no cut-off is given here.
# Tests used:
# HeLa [1] = test: Induction of autophagy in human HeLa cells assessed as increase in LC3-2 level at 20 and 40 uM after 48 hrs by Western blot analysis; format: functional, cell-based
# In short: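 Cells were treated with or without compound for 48 h: MCF-7 at 5 and 10 µM, HeLa and BEL-7402 at 20 and 40 µM. Total protein (10 µg) in SDS sample buffer (pH 6.8) was run on 8–15% SDS-PAGE and transferred to PVDF. LC3-I/LC3-II were probed with HRP secondary antibody and ECL detection. The assay was repeated at least three times.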
# HeLa [2] = test: Induction of cell cycle arrest in human HeLa cells assessed as accumulation at G2/M phase at 20 uM after 48 hrs by PI staining-based flow cytometric analysis (reference value: 25.44%); format: functional
# MCF7 [3] = test: Induction of cell cycle arrest in human MCF7 cells assessed as accumulation at G2/M phase at 10 uM after 24 hrs by PI staining-based flow cytometric analysis (reference value: 19.85%); format: functional
# MCF7 [4] = test: Induction of cell cycle arrest in human MCF7 cells assessed as accumulation at S phase at 10 uM after 24 hrs by PI staining-based flow cytometric analysis (reference value: 27.09%); format: functional
# MCF7 [5] = test: Induction of cell cycle arrest in human MCF7 cells assessed as accumulation at G0/G1 phase at 10 uM after 48 hrs by PI staining-based flow cytometric analysis (reference value: 50.76%); format: functional
# MCF7 [6] = test: Induction of autophagy in human MCF7 cells at 5 uM after 72 hrs by MDC staining-based flow cytometric analysis (reference value: 2.54%); format: functional
# MCF7 [7] = test: Induction of apoptosis in human MCF7 cells assessed as accumulation at subG1 phase at 10 uM after 48 hrs by PI staining-based flow cytometric analysis (reference value: 2.98%); format: functional
# HeLa [8] = test: Induction of autophagy in human HeLa cells assessed as autophagosome accumulation at 20 uM after 72 hrs by MDC staining-based flow cytometric analysis (reference value: 1.92%); format: functional
# Bel-7402 [9] = test: Induction of cell cycle arrest in human Bel7402 cells assessed as accumulation at S phase at 20 uM after 48 hrs by PI staining-based flow cytometric analysis (reference value: 25.01%); format: functional
# Bel-7402 [10] = test: Induction of cell cycle arrest in human Bel7402 cells assessed as accumulation at S phase at 20 uM after 72 hrs by PI staining-based flow cytometric analysis (reference value: 25.01%); format: functional
# HeLa [11] = test: Induction of autophagy in human HeLa cells assessed as autophagic cell formation at 40 uM after 72 hrs by MDC staining-based flow cytometric analysis (reference value: 1.92%); format: functional
# HeLa [12] = test: Induction of cell cycle arrest in human HeLa cells assessed as accumulation at G2/M phase at 20 uM after 72 hrs by PI staining-based flow cytometric analysis (reference value: 25.44%); format: functional
# MCF7 [13] = test: Induction of cell cycle arrest in human MCF7 cells assessed as accumulation at G2/M phase at 10 uM after 72 hrs by PI staining-based flow cytometric analysis (reference value: 19.85%); format: functional
# Bel-7402 [14] = test: Induction of cell cycle arrest in human Bel7402 cells assessed as accumulation at G2/M phase at 20 uM after 48 hrs by PI staining-based flow cytometric analysis (reference value: 22.26%); format: functional
# Bel-7402 [15] = test: Induction of apoptosis in human Bel7402 cells assessed as accumulation at subG1 phase at 20 uM after 48 hrs by PI staining-based flow cytometric analysis (reference value: 2.87%); format: functional
structure (smiles),measurement,setting,value
Cc1ccc(S(=O)(=O)N[C@H](Cc2ccccc2)C(=O)OC[C@H](Cc2ccccc2)NC(=O)c2ccccc2)cc1,Activity,HeLa [1],Active
same,Activity,HeLa [2],22.18%
same,Activity,MCF7 [3],19.09%
same,Activity,MCF7 [4],24.98%
same,Activity,MCF7 [5],48.81%
same,Activity,MCF7 [6],40.31%
same,Activity,MCF7 [7],3.22%
same,Activity,HeLa [8],26.11%
same,Activity,Bel-7402 [9],26.01%
same,Activity,Bel-7402 [10],26.88%
same,Activity,HeLa [11],49.37%
same,Activity,HeLa [12],21.52%
same,Activity,MCF7 [13],20.07%
same,Activity,Bel-7402 [14],22.8%
same,Activity,Bel-7402 [15],3.01%

# Source: ChEMBL document CHEMBL3763127, “Design, synthesis and biological evaluation of novel asperphenamate derivatives” (Eur J Med Chem, 2016)
